Experimental data: ChEMBL document CHEMBL1131619, “32-Ascomycinyloxyacetic acid derived immunosuppressants. Independence of immunophilin binding and immunosuppressive potency” (J Med Chem, 1998)
pIC50: −log10 of the molar value.

Legend:
[1] = target: Peptidyl-prolyl cis-trans isomerase FKBP1A (Homo sapiens, UniProt P62942); assay: Inhibitory binding activity against human Immunophilin-FK-506 binding protein 12
Outline: (§1)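 IC50 values are reported as mean ± SD for the stated number of determinations, using human cells or protein.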

[2] = species: Homo sapiens; assay: Inhibition of human mixed lymphocyte response (MLR); assay type: functional; outline: as §1
[3] = tested on: Rattus norvegicus; assay: Inhibition of rat popliteal lymph node (PLN) hyperplasia when given ip; assay type: functional
Outline: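 Popliteal lymph node hyperplasia is induced in Lewis rats by Brown Norway rat cells, and its inhibition is measured.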

Chain of Peptidyl-prolyl cis-trans isomerase FKBP1A (P62942 whole entry): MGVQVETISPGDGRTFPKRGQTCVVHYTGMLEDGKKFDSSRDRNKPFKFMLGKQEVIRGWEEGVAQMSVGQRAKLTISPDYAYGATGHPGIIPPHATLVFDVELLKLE

pIC50 [1] | pIC50 [2] | SMILES | ED50 [3]
6.33 | 9.85 | CC[C@@H]1/C=C(\C)C[C@H](C)C[C@H](OC)[C@H]2O[C@@](O)(C(=O)C(=O)N3CCCC[C@H]3C(=O)O[C@H](/C(C)=C/C3CC[C@@H](OCC(=O)Nc4cccc(C(F)(F)F)c4)[C@H](OC)C3)[C@H](C)[C@@H](O)CC1=O)[C@H](C)C[C@@H]2OC (some centres undefined) | –
7.30 | 10.40 | CC[C@@H]1/C=C(\C)C[C@H](C)C[C@H](OC)[C@H]2O[C@@](O)(C(=O)C(=O)N3CCCC[C@H]3C(=O)O[C@H](/C(C)=C/C3CC[C@@H](OCC(=O)Nc4ccc(OC)cc4)[C@H](OC)C3)[C@H](C)[C@@H](O)CC1=O)[C@H](C)C[C@@H]2OC (some centres undefined) | –
6.30 | 9.26 | CC[C@@H]1/C=C(\C)C[C@H](C)C[C@H](OC)[C@H]2O[C@@](O)(C(=O)C(=O)N3CCCC[C@H]3C(=O)O[C@H](/C(C)=C/C3CC[C@@H](OCC(=O)Nc4ccc(Cl)c(Cl)c4)[C@H](OC)C3)[C@H](C)[C@@H](O)CC1=O)[C@H](C)C[C@@H]2OC (some centres undefined) | –
8.54 | 9.59 | CC[C@@H]1/C=C(\C)C[C@H](C)C[C@H](OC)[C@H]2O[C@@](O)(C(=O)C(=O)N3CCCC[C@H]3C(=O)O[C@H](/C(C)=C/C3CC[C@@H](OCC(=O)N(C)c4ccccc4)[C@H](OC)C3)[C@H](C)[C@@H](O)CC1=O)[C@H](C)C[C@@H]2OC (some centres undefined) | 1.9 mg/kg/day
8.68 | – | CC[C@@H]1/C=C(\C)C[C@H](C)C[C@H](OC)[C@H]2O[C@@](O)(C(=O)C(=O)N3CCCC[C@H]3C(=O)O[C@H](/C(C)=C/[C@@H]3CC[C@@H](O)[C@H](OC)C3)[C@H](C)[C@@H](O)CC1=O)[C@H](C)C[C@@H]2OC [ASCOMYCIN] | 0.3 mg/kg/day
8.70 | 9.33 | CC[C@@H]1/C=C(\C)C[C@H](C)C[C@H](OC)[C@H]2O[C@@](O)(C(=O)C(=O)N3CCCC[C@H]3C(=O)O[C@H](/C(C)=C/C3CC[C@@H](OCC(=O)NC4CCCCC4)[C@H](OC)C3)[C@H](C)[C@@H](O)CC1=O)[C@H](C)C[C@@H]2OC (some centres undefined) | –
6.77 | 9.54 | CC[C@@H]1/C=C(\C)C[C@H](C)C[C@H](OC)[C@H]2O[C@@](O)(C(=O)C(=O)N3CCCC[C@H]3C(=O)O[C@H](/C(C)=C/C3CC[C@@H](OCC(=O)Nc4ccccc4)[C@H](OC)C3)[C@H](C)[C@@H](O)CC1=O)[C@H](C)C[C@@H]2OC (some centres undefined) | 1.4 mg/kg/day
7.89 | 9.47 | CC[C@@H]1/C=C(\C)C[C@H](C)C[C@H](OC)[C@H]2O[C@@](O)(C(=O)C(=O)N3CCCC[C@H]3C(=O)O[C@H](/C(C)=C/C3CC[C@@H](OCC(=O)NCCc4ccccc4)[C@H](OC)C3)[C@H](C)[C@@H](O)CC1=O)[C@H](C)C[C@@H]2OC (some centres undefined) | > 3 mg/kg/day
7.72 | 9.24 | CC[C@@H]1/C=C(\C)C[C@H](C)C[C@H](OC)[C@H]2O[C@@](O)(C(=O)C(=O)N3CCCC[C@H]3C(=O)O[C@H](/C(C)=C/C3CC[C@@H](OCC(=O)Nc4ccc(N5CCOCC5)cc4)[C@H](OC)C3)[C@H](C)[C@@H](O)CC1=O)[C@H](C)C[C@@H]2OC (some centres undefined) | –
7.15 | 10.70 | CC[C@@H]1/C=C(\C)C[C@H](C)C[C@H](OC)[C@H]2O[C@@](O)(C(=O)C(=O)N3CCCC[C@H]3C(=O)O[C@H](/C(C)=C/C3CC[C@@H](OCC(=O)Nc4ccc(C)cc4)[C@H](OC)C3)[C@H](C)[C@@H](O)CC1=O)[C@H](C)C[C@@H]2OC (some centres undefined) | –
8.03 | 9.04 | CCOC(=O)CO[C@@H]1CCC(/C=C(\C)[C@H]2OC(=O)[C@@H]3CCCCN3C(=O)C(=O)[C@]3(O)O[C@H]([C@@H](OC)C[C@@H](C)C/C(C)=C/[C@@H](CC)C(=O)C[C@H](O)[C@H]2C)[C@@H](OC)C[C@H]3C)C[C@H]1OC (some centres undefined) | > 3 mg/kg/day
7.17 | 8.12 | CC[C@@H]1/C=C(\C)C[C@H](C)C[C@H](OC)[C@H]2O[C@@](O)(C(=O)C(=O)N3CCCCC3C(=O)O[C@H](/C(C)=C/C3CC[C@@H](OCC(=O)OCc4ccccc4)[C@H](OC)C3)[C@H](C)[C@@H](O)CC1=O)[C@H](C)C[C@@H]2OC (some centres undefined) | > 3 mg/kg/day
7.34 | 10.52 | CC[C@@H]1/C=C(\C)C[C@H](C)C[C@H](OC)[C@H]2O[C@@](O)(C(=O)C(=O)N3CCCC[C@H]3C(=O)O[C@H](/C(C)=C/C3CC[C@@H](OCC(=O)Nc4ccc(F)cc4)[C@H](OC)C3)[C@H](C)[C@@H](O)CC1=O)[C@H](C)C[C@@H]2OC (some centres undefined) | –
8.48 | 10.00 | CC[C@@H]1/C=C(\C)C[C@H](C)C[C@H](OC)[C@H]2O[C@@](O)(C(=O)C(=O)N3CCCC[C@H]3C(=O)O[C@H](/C(C)=C/C3CC[C@@H](OCC(=O)Nc4cccnc4)[C@H](OC)C3)[C@H](C)[C@@H](O)CC1=O)[C@H](C)C[C@@H]2OC (some centres undefined) | –
7.32 | 9.10 | CC[C@@H]1/C=C(\C)C[C@H](C)C[C@H](OC)[C@H]2O[C@@](O)(C(=O)C(=O)N3CCCC[C@H]3C(=O)O[C@H](/C(C)=C/C3CC[C@@H](OCC(=O)NCc4ccccc4)[C@H](OC)C3)[C@H](C)[C@@H](O)CC1=O)[C@H](C)C[C@@H]2OC (some centres undefined) | 1.2 mg/kg/day
9.40 | 9.19 | CC[C@@H]1/C=C(\C)C[C@H](C)C[C@H](OC)[C@H]2O[C@@](O)(C(=O)C(=O)N3CCCC[C@H]3C(=O)O[C@H](/C(C)=C/C3CC[C@@H](OCC(=O)N(C)CCc4ccccc4)[C@H](OC)C3)[C@H](C)[C@@H](O)CC1=O)[C@H](C)C[C@@H]2OC (some centres undefined) | > 3 mg/kg/day
– | 9.32 | C=CC[C@@H]1/C=C(\C)C[C@H](C)C[C@H](OC)[C@H]2O[C@@](O)(C(=O)C(=O)N3CCCC[C@H]3C(=O)O[C@H](/C(C)=C/[C@@H]3CC[C@@H](O)[C@H](OC)C3)[C@H](C)[C@@H](O)CC1=O)[C@H](C)C[C@@H]2OC [TACROLIMUS ANHYDROUS] | 0.1 mg/kg/day
8.40 | 6.85 | CC[C@@H]1/C=C(\C)C[C@H](C)C[C@H](OC)[C@H]2O[C@@](O)(C(=O)C(=O)N3CCCC[C@H]3C(=O)O[C@H](/C(C)=C/C3CC[C@@H](OCC(=O)O)[C@H](OC)C3)[C@H](C)[C@@H](O)CC1=O)[C@H](C)C[C@@H]2OC (some centres undefined) | > 3 mg/kg/day
6.74 | 9.80 | CC[C@@H]1/C=C(\C)C[C@H](C)C[C@H](OC)[C@H]2O[C@@](O)(C(=O)C(=O)N3CCCC[C@H]3C(=O)O[C@H](/C(C)=C/C3CC[C@@H](OCC(=O)Nc4cccc(F)c4)[C@H](OC)C3)[C@H](C)[C@@H](O)CC1=O)[C@H](C)C[C@@H]2OC (some centres undefined) | –
6.24 | 9.64 | CC[C@@H]1/C=C(\C)C[C@H](C)C[C@H](OC)[C@H]2O[C@@](O)(C(=O)C(=O)N3CCCC[C@H]3C(=O)O[C@H](/C(C)=C/C3CC[C@@H](OCC(=O)Nc4ccc(C(F)(F)F)cc4)[C@H](OC)C3)[C@H](C)[C@@H](O)CC1=O)[C@H](C)C[C@@H]2OC (some centres undefined) | –
9.22 | 9.89 | CC[C@@H]1/C=C(\C)C[C@H](C)C[C@H](OC)[C@H]2O[C@@](O)(C(=O)C(=O)N3CCCC[C@H]3C(=O)O[C@H](/C(C)=C/C3CC[C@@H](OCC(N)=O)[C@H](OC)C3)[C@H](C)[C@@H](O)CC1=O)[C@H](C)C[C@@H]2OC (some centres undefined) | 0.3 mg/kg/day
8.62 | 10.30 | CC[C@@H]1/C=C(\C)C[C@H](C)C[C@H](OC)[C@H]2O[C@@](O)(C(=O)C(=O)N3CCCC[C@H]3C(=O)O[C@H](/C(C)=C/C3CC[C@@H](OCC(=O)Nc4ccccn4)[C@H](OC)C3)[C@H](C)[C@@H](O)CC1=O)[C@H](C)C[C@@H]2OC (some centres undefined) | –
– | 8.90 | CO[C@H]1C[C@@H]2CC[C@@H](C)[C@@](O)(O2)C(=O)C(=O)N2CCCC[C@H]2C(=O)O[C@H]([C@H](C)C[C@@H]2CC[C@@H](O)[C@H](OC)C2)CC(=O)[C@H](C)/C=C(\C)[C@@H](O)[C@@H](OC)C(=O)[C@H](C)C[C@H](C)/C=C/C=C/C=C/1C [SIROLIMUS] | 2.1 mg/kg/day
7.80 | 9.85 | CC[C@@H]1/C=C(\C)C[C@H](C)C[C@H](OC)[C@H]2O[C@@](O)(C(=O)C(=O)N3CCCC[C@H]3C(=O)O[C@H](/C(C)=C/C3CC[C@@H](OCC(=O)Nc4ccc(O)cc4)[C@H](OC)C3)[C@H](C)[C@@H](O)CC1=O)[C@H](C)C[C@@H]2OC (some centres undefined) | –
8.25 | 10.05 | CC[C@@H]1/C=C(\C)C[C@H](C)C[C@H](OC)[C@H]2O[C@@](O)(C(=O)C(=O)N3CCCC[C@H]3C(=O)O[C@H](/C(C)=C/C3CC[C@@H](OCC(=O)N(C)Cc4ccccc4)[C@H](OC)C3)[C@H](C)[C@@H](O)CC1=O)[C@H](C)C[C@@H]2OC (some centres undefined) | > 3 mg/kg/day
6.74 | 10.15 | CC[C@@H]1/C=C(\C)C[C@H](C)C[C@H](OC)[C@H]2O[C@@](O)(C(=O)C(=O)N3CCCC[C@H]3C(=O)O[C@H](/C(C)=C/C3CC[C@@H](OCC(=O)Nc4ccc(Cl)cc4)[C@H](OC)C3)[C@H](C)[C@@H](O)CC1=O)[C@H](C)C[C@@H]2OC (some centres undefined) | –
8.49 | 9.80 | CC[C@@H]1/C=C(\C)C[C@H](C)C[C@H](OC)[C@H]2O[C@@](O)(C(=O)C(=O)N3CCCC[C@H]3C(=O)O[C@H](/C(C)=C/C3CC[C@@H](OCC(=O)Nc4ccncc4)[C@H](OC)C3)[C@H](C)[C@@H](O)CC1=O)[C@H](C)C[C@@H]2OC (some centres undefined) | –
